Published values collected from several papers.
Protocols differ between the studies behind these lines.
Target: Serine/threonine-protein kinase DCLK1 (DCLK1, Homo sapiens, UniProt O15075)
Residues used in one study (O15075 1-740): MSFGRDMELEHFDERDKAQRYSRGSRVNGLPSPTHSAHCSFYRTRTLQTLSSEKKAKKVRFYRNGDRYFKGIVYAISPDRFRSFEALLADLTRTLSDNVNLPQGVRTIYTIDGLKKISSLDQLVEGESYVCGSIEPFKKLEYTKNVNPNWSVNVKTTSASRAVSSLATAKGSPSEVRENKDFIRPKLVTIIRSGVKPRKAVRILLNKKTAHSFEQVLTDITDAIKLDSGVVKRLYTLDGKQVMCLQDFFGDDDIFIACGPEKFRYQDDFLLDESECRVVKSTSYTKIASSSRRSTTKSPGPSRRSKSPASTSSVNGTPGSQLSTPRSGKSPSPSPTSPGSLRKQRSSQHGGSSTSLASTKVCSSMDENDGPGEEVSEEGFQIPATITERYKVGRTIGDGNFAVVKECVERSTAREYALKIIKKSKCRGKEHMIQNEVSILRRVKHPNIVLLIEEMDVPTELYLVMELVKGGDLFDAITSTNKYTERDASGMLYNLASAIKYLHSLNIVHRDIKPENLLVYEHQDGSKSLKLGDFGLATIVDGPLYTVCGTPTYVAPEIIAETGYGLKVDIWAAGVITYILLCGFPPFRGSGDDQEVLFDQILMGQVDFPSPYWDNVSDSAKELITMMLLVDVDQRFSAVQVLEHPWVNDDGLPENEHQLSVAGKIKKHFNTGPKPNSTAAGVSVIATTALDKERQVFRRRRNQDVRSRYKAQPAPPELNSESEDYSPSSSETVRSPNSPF

The remaining activity of O=C(Nc1cnn(-c2csc(C(=O)NC3COC3)c2)c1)Nc1ccccc1Cl is reported as 99.2% (enzyme activity; inhibitor; 5 µM).
Cc1c(NC(=O)c2cc(C(N)=O)nc3cc(F)ccc23)c(C(F)(F)F)nn1Cc1ccc(C(C)(C)C)cc1 gave a remaining binding of 91% (cell-free assay; competition with immobilised ligand; 1 µM).
For Cn1c2c(Cl)c(Cl)ccc2c2cc(N)[nH]c(=O)c21, the ΔTm was 0.1 °C (thermal stability; DSF; 10 µM).
For Cc1ccc(C(=O)Nc2ccc(CN3CCN(C)CC3)c(C(F)(F)F)c2)cc1C#Cc1cnc2cccnn12, the remaining activity was 93% (enzyme activity; inhibitor; 23.5 nM).
For CC(=O)N1CCC(c2ccc(C(=O)NC(=N)N)cc2C(F)(F)F)CC1, the remaining binding was 100% (cell-free assay; competition with immobilised ligand; 1 µM).
O=C(CSc1nc2nccnc2c(=O)n1CCc1ccccc1)Nc1nccs1 has an inhibition of 14% (enzyme activity; inhibitor; 10 µM).
With Cc1sc(C(=O)NC2COC2)cc1-n1cc(NC(=O)Nc2c(F)cccc2Cl)cn1 the remaining activity was 67.2% (enzyme activity; inhibitor; 10 µM).
For Nc1ncnc2occ(-c3ccc(NC(=O)Nc4cc(C(F)(F)F)ccc4F)cc3)c12, the remaining signal was 80% (cell-free assay; inhibitor; 20 µM).
Cn1c2c(Cl)c(Cl)ccc2c2cc[nH]c(=O)c21 gave a ΔTm of -0.1 °C (thermal stability; DSF; 10 µM).
Nc1cnc(N2CCc3cc(S(=O)(=O)Nc4c(F)cc(Cl)cc4F)cc(N4CCCC4=O)c32)nc1 has a remaining binding of 100% (cell-free assay; competition with immobilised ligand; 1 µM).
Cn1c2c(c3ccc(Cl)c(Cl)c31)C(C#N)C1(CCN(C(=O)OC(C)(C)C)CC1)NC2=O (racemic) gave a ΔTm of 0 °C (thermal stability; DSF; 10 µM).
For CS(=O)(=O)Nc1cccc(-c2csc(NC(=O)CSc3nc4nccnc4c(=O)n3CCc3ccccc3)n2)c1, the inhibition was 1% (enzyme activity; inhibitor; 10 µM).
Cn1c2c(c3ccc(Cl)c(Cl)c31)C(C#N)C1(CCOCC1)NC2=O (centres unmarked) has a ΔTm of 0 °C (thermal stability; DSF; 10 µM).
With CC(C)(O)[C@H]1CC[C@H](Nc2ccc3ncc(-c4cccc(C(F)(F)F)c4)n3n2)CC1 the remaining activity was 93.4% (enzyme activity; inhibitor; 1 µM).
